From ChEMBL document CHEMBL1629438, “Selective peroxisome proliferator-activated receptor δ isosteric selenium agonists as potent anti-atherogenic agents in vivo” (Bioorg Med Chem Lett, 2010)
Activity calls are given as the source filed them. The rule behind the calls is not given here.

Tests used:
[1] = Drug level in LDLR-deficient mouse serum at 60 mg/kg; assay type: ADME, organism-based; design: dose 60 mg/kg
[2] = biological target: T1, Peroxisome proliferator-activated receptor gamma (Mus musculus) (UniProt P37238); assay: Agonist activity at mouse PPAR-gammaexpressed in african green monkey CV-1 cells after 24 hrs by luciferase reporter gene assay; assay type: functional, cell-based
T1 sequence (whole entry): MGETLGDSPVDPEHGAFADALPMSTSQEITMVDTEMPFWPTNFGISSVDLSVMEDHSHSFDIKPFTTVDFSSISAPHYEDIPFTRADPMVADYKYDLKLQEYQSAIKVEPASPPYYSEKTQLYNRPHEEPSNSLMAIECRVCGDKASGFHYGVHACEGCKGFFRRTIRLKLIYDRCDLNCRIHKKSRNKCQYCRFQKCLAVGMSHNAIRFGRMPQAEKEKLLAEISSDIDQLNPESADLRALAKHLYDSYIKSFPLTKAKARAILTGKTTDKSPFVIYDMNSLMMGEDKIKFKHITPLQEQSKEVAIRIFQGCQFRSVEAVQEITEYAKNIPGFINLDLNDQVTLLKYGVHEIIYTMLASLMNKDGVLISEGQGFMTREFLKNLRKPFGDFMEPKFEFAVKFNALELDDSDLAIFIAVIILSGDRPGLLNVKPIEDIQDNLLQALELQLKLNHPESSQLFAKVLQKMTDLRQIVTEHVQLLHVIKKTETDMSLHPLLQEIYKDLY

Mus musculus [3] = assay: Toxicity in LDLR-deficient mouse assessed as increase in liver weight at 60 mg/kg; assay type: organism-based; design: dose 60 mg/kg; conditions: in vivo
Mus musculus [4] = assay: Antiatherogenic effect in HC/HF diet-fed apolipoprotein E-deficient C57BL/6J mouse assessed as increase in HDL-cholesterol at 2 mg/kg/day for 4 weeks; assay type: functional, organism-based
Outline: (§1)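 Apoe-/- mice, eight weeks old, fed an atherogenic HC/HF diet (1.25% cholesterol, 21% fat) for 14 weeks. They received 2 mg/kg/day of test agent (n = 7) or vehicle (n = 6) over the final 4 weeks, then were compared with the vehicle group.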

[5] = biological target: T2, Peroxisome proliferator-activated receptor alpha (Mus musculus) (UniProt P23204); assay: Agonist activity at mouse PPAR-alpha expressed in african green monkey CV-1 cells after 24 hrs by luciferase reporter gene assay; assay type: functional, cell-based
T2 sequence (whole entry): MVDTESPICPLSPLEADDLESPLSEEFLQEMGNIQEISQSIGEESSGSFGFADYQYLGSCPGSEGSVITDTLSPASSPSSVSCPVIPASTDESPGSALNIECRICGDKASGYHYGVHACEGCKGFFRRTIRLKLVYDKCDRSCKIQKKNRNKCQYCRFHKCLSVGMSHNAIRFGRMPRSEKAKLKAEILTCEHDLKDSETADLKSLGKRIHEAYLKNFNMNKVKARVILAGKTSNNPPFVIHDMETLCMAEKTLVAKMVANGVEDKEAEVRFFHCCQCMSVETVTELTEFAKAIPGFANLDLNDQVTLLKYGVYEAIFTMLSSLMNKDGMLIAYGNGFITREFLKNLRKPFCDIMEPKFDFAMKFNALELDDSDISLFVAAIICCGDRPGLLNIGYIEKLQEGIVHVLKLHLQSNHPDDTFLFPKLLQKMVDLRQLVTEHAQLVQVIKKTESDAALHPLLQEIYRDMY

Mus musculus [6] = assay: Toxicity in […] diet-fed apolipoprotein E-deficient C57BL/6J mouse assessed as increase in liver weight at 2 mg/kg/day for 4 weeks; assay type: organism-based; conditions: in vivo, 672 h; outline: as §1
Mus musculus [7] = assay: Antiatherogenic effect in HC/HF diet-fed apolipoprotein E-deficient C57BL/6J mouse assessed as decrease in lesion fatty streak in aorta at 2 mg/kg/day for 4 weeks; assay type: functional; design: scale not given: the % may be the effect or the level left
Outline: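 ApoE-/- mice were 8 weeks old at start. They were fed an HC/HF atherogenic diet (1.25% cholesterol, 21% fat) for 14 weeks and dosed at 2 mg/kg/day over the last 4 weeks (treated n = 7, vehicle n = 6). Mice were weighed weekly. Lesion fatty streak extent was scored throughout the aorta against vehicle.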

Mus musculus [8] = assay: Effect on cholesterol homeostasis in HC/HF diet-fed apolipoprotein E-deficient C57BL/6J mouse assessed as effect on CD36 gene expression at 2 mg/kg/day for 4 weeks by quantitative RT-PCR; assay type: functional, organism-based; outline: as §1
Mus musculus [9] = assay: Antiatherogenic effect in HC/HF diet-fed apolipoprotein E-deficient C57BL/6J mouse assessed as decrease in IL-6 gene expression at 2 mg/kg/day for 4 weeks by quantitative RT-PCR; assay type: functional, organism-based; outline: as §1
Mus musculus [10] = assay: Effect on cholesterol homeostasis in HC/HF diet-fed apolipoprotein E-deficient C57BL/6J mouse assessed as effect on VCAM-1 gene expression at 2 mg/kg/day for 4 weeks by quantitative RT-PCR; assay type: functional, organism-based; outline: as §1
Mus musculus [11] = assay: Effect on cholesterol homeostasis in HC/HF diet-fed apolipoprotein E-deficient C57BL/6J mouse assessed as effect on Il-10 gene expression at 2 mg/kg/day for 4 weeks by quantitative RT-PCR; assay type: functional, organism-based; outline: as §1
[12] = biological target: T3, Peroxisome proliferator-activated receptor delta (Homo sapiens) (UniProt Q03181); assay: Binding affinity to human PPAR-delta after 1 hr by TR-FRET assay
T3 sequence (whole entry): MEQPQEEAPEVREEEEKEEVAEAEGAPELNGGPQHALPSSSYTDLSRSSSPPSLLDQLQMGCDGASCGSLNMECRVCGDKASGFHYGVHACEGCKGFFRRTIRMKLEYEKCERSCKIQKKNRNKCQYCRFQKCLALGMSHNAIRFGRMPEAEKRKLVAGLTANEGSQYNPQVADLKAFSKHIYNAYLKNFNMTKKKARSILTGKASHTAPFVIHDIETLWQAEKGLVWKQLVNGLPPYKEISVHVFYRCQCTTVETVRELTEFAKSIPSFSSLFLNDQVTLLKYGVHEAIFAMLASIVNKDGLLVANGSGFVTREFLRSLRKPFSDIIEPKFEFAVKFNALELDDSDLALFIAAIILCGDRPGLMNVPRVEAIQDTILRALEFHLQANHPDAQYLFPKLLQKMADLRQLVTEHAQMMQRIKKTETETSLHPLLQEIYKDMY

Mus musculus [13] = assay: Toxicity in apolipoprotein E-deficient C57BL/6J mouse assessed as weight loss at 5 mg/kg; assay type: organism-based; design: dose 5 mg/kg; conditions: in vivo
Mus musculus [14] = assay: Antiatherogenic effect in apoE-deficient mouse assessed as increase in HDL-cholesterol level at 2 mg/kg/day for 4 weeks
[15] = biological target: T4, Peroxisome proliferator-activated receptor delta (Mus musculus, UniProt P35396); assay: Agonist activity at mouse PPAR-delta expressed in african green monkey CV-1 cells after 24 hrs by luciferase reporter gene assay; assay type: functional, cell-based
T4 sequence (P35396 whole entry): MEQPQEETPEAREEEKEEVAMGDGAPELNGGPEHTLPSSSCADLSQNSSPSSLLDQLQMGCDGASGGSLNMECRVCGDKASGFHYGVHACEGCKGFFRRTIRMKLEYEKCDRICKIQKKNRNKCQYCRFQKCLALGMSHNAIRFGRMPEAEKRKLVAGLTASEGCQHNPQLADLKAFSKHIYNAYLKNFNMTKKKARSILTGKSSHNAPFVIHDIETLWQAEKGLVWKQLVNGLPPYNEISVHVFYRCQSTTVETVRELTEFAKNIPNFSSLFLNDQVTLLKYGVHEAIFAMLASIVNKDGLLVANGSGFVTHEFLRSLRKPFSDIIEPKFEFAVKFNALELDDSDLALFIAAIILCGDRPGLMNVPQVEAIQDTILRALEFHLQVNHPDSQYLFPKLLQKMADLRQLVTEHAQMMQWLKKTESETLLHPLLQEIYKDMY

Mus musculus [16] = assay: Effect on cholesterol homeostasis in HC/HF diet-fed apolipoprotein E-deficient C57BL/6J mouse assessed as effect on ICAM-1 gene expression at 2 mg/kg/day for 4 weeks by quantitative RT-PCR; assay type: functional, organism-based; outline: as §1
Mus musculus [17] = assay: Effect on cholesterol homeostasis in HC/HF diet-fed apolipoprotein E-deficient C57BL/6J mouse assessed as effect on ABCA1 gene expression at 2 mg/kg/day for 4 weeks by quantitative RT-PCR; assay type: functional, organism-based; outline: as §1
Mus musculus [18] = assay: Effect on cholesterol homeostasis in HC/HF diet-fed apolipoprotein E-deficient C57BL/6J mouse assessed as effect on MCP1 gene expression at 2 mg/kg/day for 4 weeks by quantitative RT-PCR; assay type: functional, organism-based; outline: as §1
[19] = biological target: Peroxisome proliferator-activated receptor delta (Homo sapiens) (UniProt Q03181); assay: Binding affinity to human PPAR-delta after 1 hr by TR-FRET assay
Mus musculus [20] = assay: Toxicity in apolipoprotein E-deficient C57BL/6J mouse assessed as weight loss at 6 mg/kg; assay type: organism-based; design: dose 6 mg/kg; conditions: in vivo
[21] = biological target: T5, Peroxisome proliferator-activated receptor gamma (Homo sapiens, UniProt P37231); assay: Agonist activity at human PPAR-gamma expressed in african green monkey CV-1 cells after 24 hrs by luciferase reporter gene assay; assay type: functional, cell-based
T5 sequence (P37231 whole entry): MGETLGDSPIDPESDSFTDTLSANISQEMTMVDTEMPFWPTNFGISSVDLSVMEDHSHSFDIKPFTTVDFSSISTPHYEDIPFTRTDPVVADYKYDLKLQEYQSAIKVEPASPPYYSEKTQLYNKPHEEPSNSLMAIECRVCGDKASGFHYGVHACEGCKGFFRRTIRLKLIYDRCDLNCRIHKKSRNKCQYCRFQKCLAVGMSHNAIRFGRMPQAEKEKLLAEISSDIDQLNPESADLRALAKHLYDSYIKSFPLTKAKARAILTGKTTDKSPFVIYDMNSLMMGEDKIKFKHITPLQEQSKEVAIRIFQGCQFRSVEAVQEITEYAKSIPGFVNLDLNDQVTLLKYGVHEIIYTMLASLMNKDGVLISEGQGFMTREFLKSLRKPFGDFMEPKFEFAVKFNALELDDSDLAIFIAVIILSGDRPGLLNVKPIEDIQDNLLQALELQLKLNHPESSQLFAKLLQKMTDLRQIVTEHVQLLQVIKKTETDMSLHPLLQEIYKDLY

[22] = biological target: T6, Peroxisome proliferator-activated receptor alpha (Homo sapiens, UniProt Q07869); assay: Agonist activity at human PPAR-alpha expressed in african green monkey CV-1 cells after 24 hrs by luciferase reporter gene assay; assay type: functional, cell-based
T6 sequence (Q07869 whole entry): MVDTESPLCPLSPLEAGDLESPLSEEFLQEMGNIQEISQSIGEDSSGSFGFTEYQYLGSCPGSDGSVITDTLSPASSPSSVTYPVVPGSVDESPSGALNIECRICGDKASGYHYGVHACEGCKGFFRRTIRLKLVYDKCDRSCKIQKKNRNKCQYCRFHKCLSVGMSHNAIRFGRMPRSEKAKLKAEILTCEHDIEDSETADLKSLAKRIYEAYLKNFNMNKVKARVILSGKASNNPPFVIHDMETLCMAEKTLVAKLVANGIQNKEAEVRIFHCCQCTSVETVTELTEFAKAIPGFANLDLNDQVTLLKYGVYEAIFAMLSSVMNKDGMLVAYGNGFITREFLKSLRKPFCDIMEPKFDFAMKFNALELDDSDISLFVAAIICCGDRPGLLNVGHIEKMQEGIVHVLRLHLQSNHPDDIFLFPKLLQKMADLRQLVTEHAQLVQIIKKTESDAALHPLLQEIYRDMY
Outline: (§2)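 Cell-based co-transfection reporter assay, with EC50 values derived for each PPAR subtype.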

Mus musculus [23] = assay: Toxicity in […] diet-fed apolipoprotein E-deficient C57BL/6J mouse assessed as weight loss at 2 mg/kg/day for 4 weeks; assay type: organism-based; conditions: in vivo, 672 h
Outline: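 Eight-week-old Apoe-/- mice were kept on an HC/HF diet (1.25% cholesterol, 21% fat) for 14 weeks, with 2 mg/kg/day dosing (n = 7) or vehicle (n = 6) in the last 4 weeks. Body weight was recorded every week throughout the experimental period and compared between treated and control groups.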

[24] = biological target: T7, Peroxisome proliferator-activated receptor delta (Homo sapiens, UniProt Q03181); assay: Agonist activity at human PPAR-delta expressed in african green monkey CV-1 cells after 24 hrs by luciferase reporter gene assay; assay type: functional, cell-based; outline: as §2
T7 sequence (Q03181 whole entry): T3 sequence (whole entry)

Mus musculus [25] = assay: Toxicity in apolipoprotein E-deficient C57BL/6J mouse assessed as weight loss at 60 mg/kg; assay type: organism-based; design: dose 60 mg/kg; conditions: in vivo

Cc1cc(SCc2sc(-c3ccc(C(F)(F)F)c(F)c3)nc2C)ccc1OCC(=O)O
Cmax [1]: 21 µM
Activity [2]: Active
Activity (Mus musculus [3]): Toxic
Activity (Mus musculus [4]): Active
Activity [5]: Active

Cc1cc([Se]Cc2sc(-c3ccc(C(F)(F)F)cc3)nc2C)ccc1OCC(=O)O
Activity (Mus musculus [6]): Non-toxic
Activity (Mus musculus [7]): 25%
Activity (Mus musculus [8]): inactive
Activity (Mus musculus [9]): Active
Activity (Mus musculus [10]): inactive
Activity (Mus musculus [11]): inactive
Activity [12]: Active
Activity [2]: inactive
Activity (Mus musculus [13]): Toxic
Activity (Mus musculus [14]): Active
EC50 [15]: 0.0023 µM
Activity (Mus musculus [16]): inactive
Activity (Mus musculus [17]): inactive
Activity (Mus musculus [18]): inactive
Activity [19]: Active
Activity [5]: inactive
Activity (Mus musculus [20]): Toxic
EC50 [21]: > 1 µM
EC50 [22]: > 1 µM
Activity (Mus musculus [23]): Non-toxic
EC50 [24]: 0.0009 µM
Activity (Mus musculus [25]): Toxic

Cc1cc([Se]Cc2sc(-c3ccc(C(F)(F)F)cc3)nc2C)ccc1OC(C)(C)C(=O)O
EC50 [21]: 0.1 µM
EC50 [22]: 0.0152 µM
EC50 [24]: 0.0045 µM

Cc1cc([Se]Cc2sc(-c3ccc(C(F)(F)F)cc3)nc2C)ccc1OC(C)C(=O)O (stereo unspecified)
EC50 [21]: > 1 µM
EC50 [22]: 0.12 µM
EC50 [24]: 0.011 µM

Cc1cc([Se]Cc2sc(-c3ccc(C(F)(F)F)c(F)c3)nc2C)ccc1OC(C)(C)C(=O)O
EC50 [21]: 0.29 µM
EC50 [22]: 0.0246 µM
EC50 [24]: 0.0018 µM
